The text below walks through data of ChEMBL document CHEMBL1143755, “Food web-specific biomagnification of persistent organic pollutants” (Science, 2007).

Structures are written as SMILES.

A short description of data set [1]: Biomagnification factors in Diporeia. The format is ADME.
Data set [2] can be described thus: Octanol-water partition coefficient, log KOW of the compound. It counts as physicochemical.
The species entered for a further data set is Homo sapiens. In words: Biomagnification factors in human. The format is ADME, organism-based. The settings on record: in vivo. Summed up:
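Modelled, not measured: a bioaccumulation model using fugacity D-values (respiration, diet, faeces, urine, metabolism, lactation, growth) gives BMF as fB/fD or CB/CD relative to diet. The Inuit diet is taken as Arctic fish and wildlife (caribou, ringed seal, walrus, beluga) plus southern Canadian agricultural foods, the latter simulated from Great Lakes food chains. KOA is evaluated at 37 °C.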

Data set [3] in a line: Octanol-air partition coefficient, log KOA of the compound. The format is physicochemical.

In general, logP refers to the decadic logarithm of the partition coefficient of the neutral form, usually between octanol and water. Regarding `O=S(=O)(c1ccc(Cl)cc1)c1cc(Cl)c(Cl)cc1Cl` [TETRADIFON], the BMF was less than 1 in data set [1] and 97 in the data set listed under Homo sapiens. The logP in data set [2] (read-out: LogP) turned out to be 4.6. The “log KOA” value in data set [3] is 11.4.

In the case of `ClC1(Cl)C2(Cl)C3(Cl)C4(Cl)C(Cl)(Cl)C5(Cl)C3(Cl)C1(Cl)C5(Cl)C24Cl` (stereo unspecified) [MIREX], the values for the BMF (in data set [1]; in the data set listed under Homo sapiens) were 1 and 82, respectively. The logP in data set [2] (read-out: LogP) stood at 8.1. The “log KOA” value in data set [3] is given as 9.6.

As for `Clc1cc(Cl)cc(Cl)c1` [1,3,5-TRICHLOROBENZENE], the BMF (in data set [1]; in the data set listed under Homo sapiens) was less than 1 in each case. Besides, in data set [2] (read-out: LogP), the lipophilicity (logP) is 3.5. The “log KOA” value in data set [3] amounted to 4.7.

With `Clc1cc(Cl)c(Cl)cc1Cl`, the BMF in data set [1] is recorded as less than 1; in the data set filed under Homo sapiens, 5.9. The log partition coefficient (logP) in data set [2] (read-out: LogP) was 4.7. Further, the “log KOA” value in data set [3] turned out to be 6.3.

`CCCN(CCC)c1c([N+](=O)[O-])cc(C(F)(F)F)cc1[N+](=O)[O-]` [TRIFLURALIN]: the BMF in data set [1] was less than 1; in the data set filed under Homo sapiens, 28. For the same molecule, the lipophilicity (logP) in data set [2] (read-out: LogP) was 4.4. In data set [3], the “log KOA” value stood at 7.2.

On to `Brc1ccc(Oc2ccc(Br)cc2Br)c(Br)c1`, for which the values for the BMF (in data set [1]; in the data set filed under Homo sapiens) were 2.2 and 98, respectively. Moreover, in data set [2] (read-out: LogP), the lipophilicity (logP) came out at 6. Moreover, the “log KOA” value in data set [3] is listed as 9.8.

For the molecule `ClC(Cl)=C(Cl)C(Cl)=C(Cl)Cl` [HEXACHLOROBUTADIENE], the BMF (in data set [1]; in the data set filed under Homo sapiens) was less than 1 in each case. Besides, the logP in data set [2] (read-out: LogP) came to 4.5. Besides, the “log KOA” value in data set [3] came out at 3.9.

Take `Brc1ccc(Oc2cc(Br)c(Br)cc2Br)c(Br)c1`: the BMF in data set [1] came out at 2.5; in the data set filed under Homo sapiens, 98. The logP in data set [2] (read-out: LogP) came out at 6.8. The “log KOA” value in data set [3] amounted to 11.2.

Take `OC(c1ccc(Cl)cc1)(c1ccc(Cl)cc1)C(Cl)(Cl)Cl` [DICOFOL]: the BMF is less than 1 in data set [1] and 76 in the data set listed under Homo sapiens. Moreover, the logP in data set [2] (read-out: LogP) stood at 3.5. Also, the “log KOA” value in data set [3] was determined as 8.9.

Consider `Clc1c(Cl)c(Cl)c(Cl)c(Cl)c1Cl` [PERCHLOROBENZENE], for which the BMF in data set [1] was 1.8; in the data set listed under Homo sapiens, 55. Moreover, the logP in data set [2] (read-out: LogP) is 5.5. Moreover, the “log KOA” value in data set [3] was determined as 7.7.

As to `Cl[C@H]1[C@H](Cl)[C@@H](Cl)[C@H](Cl)[C@@H](Cl)[C@@H]1Cl` [BETA-HEXACHLOROCYCLOHEXANE], the BMF in data set [1] is given as less than 1; in the data set listed under Homo sapiens it was 84. In addition, the log partition coefficient (logP) in data set [2] (read-out: LogP) was 3.8. For the same molecule, in data set [3], the “log KOA” value is recorded as 8.9.

Consider `ClC1=C(Cl)[C@]2(Cl)[C@@H]3[C@@H]4C[C@@H]([C@H]5O[C@@H]45)[C@@H]3[C@@]1(Cl)C2(Cl)Cl` [DIELDRIN], for which the BMF in data set [1] is given as 1.7; in the data set filed under Homo sapiens it was 93. Further, in data set [2] (read-out: LogP), the log partition coefficient (logP) came to 5.4. Besides, the “log KOA” value in data set [3] is 8.8.

As to `Clc1cc(Cl)c(-c2cc(Cl)c(Cl)cc2Cl)cc1Cl` [2,2',4,4',5,5'-HEXACHLOROBIPHENYL], the values for the BMF (in data set [1]; in the data set filed under Homo sapiens) were 2.5 and 96, respectively. Moreover, the log partition coefficient (logP) in data set [2] (read-out: LogP) is 7.5. Further, the “log KOA” value in data set [3] is 9.6.

Consider `Cc1c([N+](=O)[O-])c(C)c([N+](=O)[O-])c(C(C)(C)C)c1[N+](=O)[O-]`, for which the BMF was less than 1 in data set [1] and 89 in the data set listed under Homo sapiens. Moreover, in data set [2] (read-out: LogP), the logP worked out at 4.1. In addition, the “log KOA” value in data set [3] is listed as 8.9.

As for `Clc1cc(Cl)c(-c2cc(Cl)c(Cl)c(Cl)c2Cl)cc1Cl`, the values for the BMF (in data set [1]; in the data set listed under Homo sapiens) were 2.5 and 95, respectively. Also, in data set [2] (read-out: LogP), the logP was determined as 7.5. Also, in data set [3], the “log KOA” value came to 10.9.

Turning to `C=Cc1ccccc1` [STYRENE], the BMF (in data set [1]; in the data set listed under Homo sapiens) was less than 1 each time. The logP in data set [2] (read-out: LogP) is 2.5. For the same molecule, the “log KOA” value in data set [3] turned out to be 4.9.

On to `Brc1c(Br)c(Br)c(Oc2c(Br)c(Br)c(Br)c(Br)c2Br)c(Br)c1Br`, for which the BMF worked out at 1 in data set [1] and 8 in the data set filed under Homo sapiens. Further, in data set [2], the logP amounted to 9.9. Besides, in data set [3], the “log KOA” value is 13.1.

`O=S1OC[C@@H]2[C@H](CO1)[C@@]1(Cl)C(Cl)=C(Cl)[C@@]2(Cl)C1(Cl)Cl` (stereo partly specified): the BMF in data set [1] is given as less than 1; in the data set filed under Homo sapiens, 23. The logP in data set [2] (read-out: LogP) came out at 3.7. For the same molecule, the “log KOA” value in data set [3] is listed as 7.1.

On to `Clc1cc(Cl)c(Cl)c(Cl)c1Cl` [PENTACHLOROBENZENE], for which the BMF is less than 1 in data set [1] and 16 in the data set listed under Homo sapiens. For the same molecule, the log partition coefficient (logP) in data set [2] (read-out: LogP) was 5. In addition, in data set [3], the “log KOA” value was determined as 6.9.
